# Measurements of several laboratories.
# Protocols differ between the studies behind these lines.
# UGT2B7: UDP-glucuronosyltransferase 2B7 (UGT2B7, Homo sapiens, UniProt P16662)
Compound,target or system,test,test system,setting,endpoint,result
C=C1CC[C@@H]2[C@](C)(CO)[C@H](O)CC[C@@]2(C)[C@@H]1/C=C/C1=CCOC1=O,UGT2B7,"enzyme activity, inhibitor",,,Ki,6.9 µM
CN(C)CCc1c[nH]c2ccccc12,,,"human, plasma","intravenous, 9 mg, healthy volunteers, infusion",Tmax,0.16 h
CSCC[C@H](NC(=O)COCCOCCNC(=O)COCCOCCNC(=O)CC[C@H](NC(=O)CCCCCCCCCCCCCCCCC(=O)O)C(=O)O)C(=O)N[C@H]1CSSC[C@@H](C(=O)NCC(=O)N[C@@H](CO)C(=O)NCC(=O)N[C@@H](CO)C(=O)N[C@@H](CC(=O)O)C(=O)N[C@@H](Cc2ccc(O)cc2)C(=O)N[C@@H](CCCCN)C(=O)N[C@@H](CC(=O)O)C(=O)N[C@@H](CC(=O)O)C(=O)N[C@@H](CC(=O)O)C(=O)N[C@@H](CC(=O)O)C(=O)N[C@@H](CCCCN)C(N)=O)NC(=O)[C@H](Cc2ccccc2)NC(=O)[C@@H]2CCCN2C(=O)[C@H](Cc2c[nH]c3ccccc23)NC(=O)[C@H](CC(C)C)NC(=O)[C@H](CCSC)NC(=O)[C@H](Cc2c[nH]cn2)NC(=O)[C@H](Cc2ccccc2)NC(=O)[C@H](Cc2c[nH]cn2)NC(=O)[C@H]([C@@H](C)O)NC(=O)[C@H](Cc2ccccc2)NC1=O,,,"male Sprague-Dawley rat, plasma",intravenous,MRT,13.7 h
C=C1CCC2C(C)(CO)C(=O)CCC2(C)C1C=CC1=CCOC1=O (centres unmarked),UGT2B7,"enzyme activity, inhibitor",,,Ki,13.7 µM
CC(=C/C=C/C(C)=C/C(=O)O)/C=C1\CCCc2ccccc21,,,"human, plasma","oral, 20 mg, single dose, fasted, healthy volunteers",Tmax,2.88 h
C[C@@H](c1ccc2nccn2c1)n1nnc2ncc(-c3cnn(C)c3)nc21,,,"human, plasma","oral, 600 mg",Tmax,4 h
Cl.Cl.O=C(CCN1CCCCC1)c1ccc(-c2ccc(C(=O)CCN3CCCCC3)cc2)cc1,,,"Sprague-Dawley rat, plasma","oral, 100 mg/kg",MRT(0-t),12.2 h
Cc1ncc2n1-c1ccc(Cl)cc1C(c1ccccc1F)=NC2,,,"human, plasma","oral, 2 mg, single dose",Tmax,0.67 h
CC(Cc1ccccc1)NCCn1cnc2c1c(=O)n(C)c(=O)n2C (centres unmarked),"Voltage-gated inwardly rectifying potassium channel KCNH2 (KCNH2, Homo sapiens, UniProt Q12809)","ligand displacement, radioligand",,10 µM,inhibition,-4%
O=C1[O][Pt]2([NH][C@@H]3CCCC[C@H]3[NH]2)[O]C1=O (relative stereo),,,"cynomolgus monkey, plasma","oral, 10 mg/kg",MRT,19.7 h
COc1ccc(C[C@@H]2NC(=O)[C@H]([C@@H](C)O)NC(=O)[C@@H]3[C@@H]4CCN3C(=O)[C@@H]3Cc5cn(c6ccc(F)cc56)CCCCCCN(Cc5ccc(cc5)CCNC(=O)[C@]5(C)CCCN5C2=O)C(=O)CCC(=O)N[C@@H](C)C(=O)N[C@H](CNC(=O)CCCCC[N+](C)(C)C)C(=O)N[C@@H](Cc2cccc(c2)CNC(=O)CO4)C(=O)N3)cc1,,,"human, plasma","oral, 200 mg, single dose",Tmax,14.5 h
N=C(N)NCCC[C@@H](NC(=O)[C@@H](N)Cc1ccccc1)C(=O)N[C@@H](Cc1ccccc1)C(=O)N[C@@H](CCCCN)C(N)=O,,,"human, plasma","subcutaneous, 15 mg, patients",Tmax,0.75 h
O=C(O)c1cn(Cc2ccc(F)cc2)c2ccccc12,UGT2B7,"enzyme activity, substrate",,,Km,61.5 µM
Cc1ncc2n1-c1ccc(Cl)cc1C(c1ccccc1F)=NC2,,,"human, plasma","intravenous, 3 µg, single dose",Tmax,0.0333 h
